Test results as given in ChEMBL document CHEMBL1667754, “Synthesis and biological activity of pyrazolothienotetrahydroisoquinoline and [1,2,4]triazolo[3,4-a]thienotetrahydroisoquinoline derivatives” (2011).

Columns and labels:
Candida albicans = experiment: Antifungal activity against Candida albicans at 200 ug/disc by disc diffusion assay
Serratia marcescens = experiment: Antibacterial activity against Serratia marcescens at 200 ug/disc by disc diffusion assay
Aspergillus niger = experiment: Antifungal activity against Aspergillus niger at 2% by disc diffusion assay
Staphylococcus aureus = experiment: Antibacterial activity against Staphylococcus aureus at 200 ug/disc by disc diffusion assay
Geotrichum candidum = experiment: Antifungal activity against Geotrichum candidum at 2% by disc diffusion assay
Pseudomonas aeruginosa = experiment: Antibacterial activity against Pseudomonas aeruginosa at 200 ug/disc by disc diffusion assay
Fusarium oxysporum = experiment: Antifungal activity against Fusarium oxysporum at 2% by disc diffusion assay
Bacillus cereus = experiment: Antibacterial activity against Bacillus cereus at 200 ug/disc by disc diffusion assay
Micrococcus luteus = experiment: Antibacterial activity against Micrococcus luteus at 50 uL/well by well diffusion assay; type: functional
Method in brief: (§1)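 Bauer-type diffusion assay. Test compounds were at 2% in DMSO. The read-out was the diameter (mm) of the inhibition zone, with chloramphenicol as the reference agent.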

[1] = system: Scopulariopsis brevicaulis; experiment: Antifungal activity against Scopulariopsis brevicaulis at 2% by disc diffusion assay
Escherichia coli = experiment: Antibacterial activity against Escherichia coli at 50 uL/well by well diffusion assay; type: functional
Method in brief: as §1

Trichophyton rubrum = experiment: Antifungal activity against Trichophyton rubrum at 50 uL/well by well diffusion assay; type: functional
Method in brief: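 Agar discs (10 mm) carrying spores and hyphae were shaken in sterile distilled water. 1 mL of the spore suspension was plated and mixed with 15 mL molten SDA, then left to set. Compounds were at 2% in DMSO, applied per Bauer's diffusion method. The read-out was the inhibition zone (mm).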

Aspergillus flavus = experiment: Antifungal activity against Aspergillus flavus at 2% by disc diffusion assay

SMILES | diameter of the inhibition zone (DIZ) (Candida albicans) | diameter of the inhibition zone (DIZ) (Serratia marcescens) | diameter of the inhibition zone (DIZ) (Aspergillus niger) | diameter of the inhibition zone (DIZ) (Staphylococcus aureus) | diameter of the inhibition zone (DIZ) (Geotrichum candidum) | diameter of the inhibition zone (DIZ) (Pseudomonas aeruginosa) | diameter of the inhibition zone (DIZ) (Fusarium oxysporum) | diameter of the inhibition zone (DIZ) (Bacillus cereus) | diameter of the inhibition zone (DIZ) (Micrococcus luteus) | diameter of the inhibition zone (DIZ) [1] | diameter of the inhibition zone (DIZ) (Escherichia coli) | diameter of the inhibition zone (DIZ) (Trichophyton rubrum) | diameter of the inhibition zone (DIZ) (Aspergillus flavus)
NC(=O)c1sc2c(c1N)c1c(c3nncn32)CCCC1 | 0 mm | 0 mm | 0 mm | 8 mm | 0 mm | 0 mm | 0 mm | 10 mm | 0 mm | 0 mm | 0 mm | 0 mm | 0 mm
CC(=O)CSc1c(C#N)c2c(c3nncn13)CCCC2 | 0 mm | 12 mm | 0 mm | 10 mm | 0 mm | 0 mm | 0 mm | 12 mm | 12 mm | 0 mm | 8 mm | 0 mm | 0 mm
CC(=O)c1sc2c(c1N)c1c(c3nncn32)CCCC1 | 0 mm | 0 mm | 0 mm | 0 mm | 0 mm | 0 mm | 0 mm | 0 mm | 0 mm | 0 mm | 0 mm | 0 mm | 0 mm
N#Cc1c2c(c3nncn3c1SCC(=O)c1ccccc1)CCCC2 | 11 mm | 0 mm | 16 mm | 0 mm | 8 mm | 0 mm | 11 mm | 14 mm | 14 mm | 10 mm | 10 mm | 0 mm | 20 mm
Nc1c(C(=O)c2ccccc2)sc2c1c1c(c3nncn32)CCCC1 | 11 mm | 0 mm | 13 mm | 0 mm | 8 mm | 0 mm | 0 mm | 0 mm | 11 mm | 8 mm | 10 mm | 0 mm | 15 mm
N#CCSc1nc(NN)c2c(c1C#N)CCCC2 | 10 mm | 10 mm | 0 mm | 8 mm | 0 mm | 0 mm | 0 mm | 0 mm | 0 mm | 0 mm | 0 mm | 0 mm | 0 mm
Cc1cc(C)n(-c2nc(SCC#N)c(C#N)c3c2CCCC3)n1 | 12 mm | 10 mm | 8 mm | 8 mm | 10 mm | 0 mm | 8 mm | 8 mm | 0 mm | 0 mm | 0 mm | 0 mm | 0 mm
CCOC(=O)CSc1nc(NN)c2c(c1C#N)CCCC2 | 0 mm | 0 mm | 0 mm | 8 mm | 0 mm | 0 mm | 0 mm | 8 mm | 0 mm | 0 mm | 0 mm | 0 mm | 0 mm
CCOC(=O)CSc1nc(-n2nc(C)cc2C)c2c(c1C#N)CCCC2 | 0 mm | 10 mm | 0 mm | 7 mm | 10 mm | 0 mm | 0 mm | 0 mm | 0 mm | 0 mm | 10 mm | 0 mm | 0 mm
N#Cc1c(SCC(N)=O)nc(NN)c2c1CCCC2 | 0 mm | 8 mm | 0 mm | 0 mm | 10 mm | 0 mm | 10 mm | 0 mm | 0 mm | 0 mm | 11 mm | 0 mm | 0 mm
Cc1cc(C)n(-c2nc(SCC(N)=O)c(C#N)c3c2CCCC3)n1 | 0 mm | 0 mm | 8 mm | 10 mm | 0 mm | 0 mm | 0 mm | 0 mm | 0 mm | 0 mm | 0 mm | 0 mm | 0 mm
CC(=O)CSc1nc(NN)c2c(c1C#N)CCCC2 | 11 mm | 8 mm | 0 mm | 0 mm | 12 mm | 0 mm | 0 mm | 11 mm | 0 mm | 0 mm | 12 mm | 20 mm | 0 mm
CC(=O)CSc1nc(-n2nc(C)cc2C)c2c(c1C#N)CCCC2 | 10 mm | 8 mm | 0 mm | 0 mm | 8 mm | 0 mm | 10 mm | 0 mm | 0 mm | 0 mm | 13 mm | 17 mm | 0 mm
O=C(N[C@H](CO)[C@H](O)c1ccc([N+](=O)[O-])cc1)C(Cl)Cl [CHLORAMPHENICOL] |  | 40 mm |  | 20 mm |  | 17 mm |  | 30 mm | 18 mm |  | 34 mm |  | 
Clc1ccccc1C(c1ccccc1)(c1ccccc1)n1ccnc1 [CLOTRIMAZOLE] | 27 mm |  | 25 mm |  | 26 mm |  | 25 mm |  |  | 27 mm |  | 40 mm | 26 mm
